In brackets after ≈: the same amount, converted by molar mass. Activity calls are given as the source filed them. The calls are words filed in the database; no cut-off is given here.
Tests used:
[1] = Cytotoxicity against human HL cells assessed as cell viability at 10 uM after 72 hrs by celltiter-glo analysis; assay type: cell-based; conditions: read-out: Activity
Method in brief: (§1)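 After 72 h, viability was measured as intracellular ATP by CellTiter-Glo luminescence after partial medium replacement. Results are expressed as a percentage of cells given DMSO-adjusted medium.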

[2] = test system: Staphylococcus aureus; test: Antibacterial activity against Staphylococcus aureus ATCC 25923 assessed as inhibition of bacterial growth at 50 uM after 18 hrs by photometric method; assay type: functional
Method in brief: (§2)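 Bacteria were dispensed with 0.01% resazurin and compound, reaching a final 50 μM; ampicillin 25 μM was the control. After 18 h at 37 C, resazurin was read photometrically at 600 nm.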

[3] = test system: Escherichia coli; test: Antibacterial activity against Escherichia coli ATCC 25922 assessed as inhibition of bacterial growth at 50 uM after 18 hrs by photometric method; assay type: functional, organism-based; method in brief: as §2
[4] = test system: Chlamydia pneumoniae; test: Antibacterial activity against Chlamydia pneumoniae CWL029 infected in human HL cells assessed as inhibition of bacterial growth at 10 uM after 72 hrs by TR-FIA method; assay type: functional
Method in brief: (§3)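 HL cells were seeded at 6×10^4/well in RPMI 1640 with 7.5% FBS, 2 mM glutamine and gentamicin, then infected 24 h later with CWL-029 at MOI 0.2 plus 0.5 μg/mL cycloheximide and centrifuged 1 h. Compounds were added in six replicates for 72 h at 37 C. After methanol fixation, wells were labelled with europium-conjugated chlamydial antibody (100 ng/mL, 30 min, 37 C) and read by time-resolved fluorescence; rifampicin 0.012 μM served as control.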

[5] = test system: Chlamydia pneumoniae; test: Chlamydiostatic activity against Chlamydia pneumoniae CV6 infected in human Hep2 cells after 72 hrs by fluorescence assay; assay type: functional, HEp-2; conditions: CV6, 72 h
Method in brief: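 Confluent HEp-2 monolayers on coverslips were centrifuged with C. pneumoniae CV-6 (10^3 IFU/mL; 1700g, 45 min, 35 C). Medium was replaced with MEM containing cycloheximide 1 μg/mL and serial 2-fold compound dilutions. After 72 h at 35 C, 5% CO2, inclusions were stained with fluorescein-conjugated anti-Chlamydia LPS mAb. MIC is the lowest concentration with no IFU; titrations were run in duplicate.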

[6] = test system: Chlamydia pneumoniae; test: Antibacterial activity against Chlamydia pneumoniae CV6 infected in human Hep2 cells assessed as minimal chlamydiocidal activity after 72 hrs by fluorescence assay; assay type: functional, HEp-2; conditions: CV6, 72 h
Method in brief: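 CV-6 was grown in HEp-2 cells under 2-fold compound dilutions (MEM, cycloheximide 1 μg/mL, 72 h, 35 C). Drug medium was then removed, wells washed with PBS pH 7.4 and fed drug-free medium. Monolayers were disrupted, passed onto fresh monolayers, incubated and stained with fluorescein anti-LPS mAb. MCC is the lowest concentration giving no IFU in the antibiotic-free passage; run in duplicate.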

[7] = test system: HL; test: Cytotoxicity against human HL cells at 2.5 uM after 72 hrs by celltiter-glo analysis; assay type: cell-based; method in brief: as §1
[8] = test system: Chlamydia pneumoniae; test: Antibacterial activity against Chlamydia pneumoniae CWL029 infected in human HL cells after 72 hrs by TR-FIA method; assay type: functional, cell-based; conditions: in the assay text read “immunofluorescence method” for “TR-FIA method”; method in brief: as §3

SMILES	viability at 72 h, 10 µM [1]	growth inhibition (GI) [2]	growth inhibition (GI) [3]	inhibition at 10 µM [4]	MIC [5]	MCC [6]	Activity [7]	IC50 [8]	inhibition of growth at 50 µM ([2]; ATCC 25923, 18 h, read-out: GI)
Cc1cccc2[nH]c(-c3cccc(NC(=O)c4cccs4)c3)nc12	102%	inactive	inactive	89%	–	–	–	–	–
O=C(Nc1cccc(-c2nc3ccccc3[nH]2)c1)c1ccco1	98%	inactive	inactive	45%	–	–	–	–	–
COc1ccc2[nH]c(-c3cccc(NC(=O)c4cccs4)c3)nc2c1	98%	inactive	inactive	74%	–	–	–	–	–
Cn1cccc1C(=O)Nc1cccc(-c2nc3ccccc3[nH]2)c1	104%	inactive	inactive	80%	–	–	–	–	–
CC[C@H]1OC(=O)[C@H](C)[C@@H](O[C@H]2C[C@@](C)(OC)[C@@H](O)[C@H](C)O2)[C@H](C)[C@@H](O[C@@H]2O[C@H](C)C[C@H](N(C)C)[C@H]2O)[C@](C)(O)C[C@@H](C)C(=O)[C@H](C)[C@@H](O)[C@]1(C)O [ERYTHROMYCIN]	–	–	–	–	0.17 µM (≈ 0.125 µg/mL)	0.17 µM	–	–	–
CC(=O)Nc1cccc(-c2nc3ccccc3[nH]2)c1	100%	inactive	inactive	0%	–	–	–	–	–
O=S(=O)(Nc1cccc(-c2nc3ccccc3[nH]2)c1)c1ccccc1	77%	inactive	inactive	0%	–	–	–	–	–
Cc1ccccc1C(=O)Nc1cccc(-c2nc3ccccc3[nH]2)c1	90%	inactive	inactive	99%	6.1 µM (≈ 2 µg/mL)	24.5 µM	Non-toxic	–	–
COc1cccc(C(=O)Nc2cccc(-c3nc4ccccc4[nH]3)c2)c1	97%	inactive	inactive	98%	–	–	–	–	–
Cc1ccc2[nH]c(-c3cccc(NC(=O)c4cccs4)c3)nc2c1	95%	inactive	inactive	99%	12.6 µM (≈ 4.2 µg/mL)	12.6 µM	Non-toxic	–	–
O=C(Nc1cccc(-c2nc3ccccc3[nH]2)c1)c1ccoc1	101%	inactive	inactive	78%	–	–	–	–	–
CC(C)(C)C(=O)Nc1cccc(-c2nc3ccccc3[nH]2)c1	98%	inactive	inactive	0%	–	–	–	–	–
COC(=O)c1cccc(C(=O)Nc2cccc(-c3nc4ccccc4[nH]3)c2)c1	99%	inactive	inactive	99%	–	–	–	–	–
Cc1c(NC(=O)c2cccs2)cccc1-c1nc2ccccc2[nH]1	87%	inactive	inactive	59%	–	–	–	–	–
O=C(Nc1cccc(-c2nc3ccccc3[nH]2)c1)c1cscn1	98%	inactive	inactive	39%	–	–	–	–	–
O=C(Nc1cccc(-c2nc3ccccc3[nH]2)c1)c1cccc(C(F)(F)F)c1	69%	–	inactive	99%	3.2 µM (≈ 1.22 µg/mL)	50.4 µM	Non-toxic	3000 nM	85%
COc1ccc(-c2nc3ccccc3[nH]2)cc1NC(=O)c1cccs1	101%	inactive	inactive	52%	–	–	–	–	–

SMILES	viability at 72 h, 10 µM [1]	growth inhibition (GI) [2]	growth inhibition (GI) [3]	inhibition at 10 µM [4]	MIC [5]	MCC [6]	Activity [7]	IC50 [8]	inhibition of growth at 50 µM ([2]; ATCC 25923, 18 h, read-out: GI)
O=C(Nc1cccc(-c2nc3cc(Cl)ccc3[nH]2)c1)c1cccs1	92%	inactive	inactive	89%	196 µM (≈ 69.4 µg/mL)	> 196 µM	Non-toxic	–	–
COc1ccccc1C(=O)Nc1cccc(-c2nc3ccccc3[nH]2)c1	107%	inactive	inactive	0%	–	–	–	–	–
O=C(Nc1cccc(-c2ncc[nH]2)c1)c1ccsc1	133%	–	–	0%	–	–	–	–	–
O=C(Nc1cccc(-c2nc3ccccc3[nH]2)c1)c1cccc(F)c1	101%	inactive	inactive	58%	–	–	–	–	–
O=C(Nc1cccc(-c2nc3ccccc3[nH]2)c1)c1cccc(Cl)c1	106%	inactive	inactive	94%	–	–	–	–	–
COc1ccc2[nH]c(-c3cccc(NC(=O)c4ccsc4)c3)nc2c1	95%	inactive	inactive	73%	12.6 µM (≈ 4.4 µg/mL)	12.6 µM	Non-toxic	–	–
O=C(Nc1cccc(-c2nc3ccccc3[nH]2)c1)c1ccccc1C(F)(F)F	80%	inactive	inactive	96%	–	–	–	–	–
O=C(Nc1cccc(-c2nc3ccccc3[nH]2)c1)c1ccccc1	98%	inactive	inactive	99%	–	–	–	–	–
O=C(Nc1cccc(-c2nc3ccccc3o2)c1)c1cccs1	94%	–	–	61%	–	–	–	–	–
O=C(Nc1cccc(-c2ncc[nH]2)c1)c1cccs1	115%	–	–	0%	–	–	–	–	–
Cn1c(-c2cccc(NC(=O)c3cccs3)c2)nc2ccccc21	102%	inactive	inactive	0%	–	–	–	–	–
O=C(Cc1cccs1)Nc1cccc(-c2nc3ccccc3[nH]2)c1	107%	inactive	inactive	70%	–	–	–	–	–
Cc1cccc(C(=O)Nc2cccc(-c3nc4ccccc4[nH]3)c2)c1	99%	inactive	inactive	98%	3.2 µM (≈ 1.05 µg/mL)	3.2 µM	Non-toxic	2000 nM	–
O=C(Nc1cccc(-c2nc3ccccc3[nH]2)c1)c1ccsc1	98%	inactive	inactive	68%	> 196 µM	> 196 µM	Non-toxic	–	–
O=C(Nc1ccc(-c2nc3ccccc3[nH]2)cc1)c1cccs1	96%	inactive	inactive	0%	–	–	–	–	–
O=C(Nc1cccc(-c2nc3ccccc3[nH]2)c1)c1cccs1	98%	inactive	inactive	89%	196 µM (≈ 62.6 µg/mL)	> 196 µM	Non-toxic	–	–
O=C(Nc1cccc(-c2nc3ccccc3[nH]2)c1)C1CCCCC1	94%	inactive	inactive	100%	24.5 µM (≈ 7.83 µg/mL)	24.5 µM	Non-toxic	–	–
